One experiment relates to A-431. Nature of the experiment: Cytotoxic effect on A431 human epidermoid carcinoma cells. Format: functional, cell-based. The method, boiled down: (§1)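 A431 human epidermoid carcinoma cells exposed to compounds up to 1.0 mM and scored for cell growth inhibition. The IC50 is the compound concentration giving 50% growth inhibition. Where 50% inhibition was not reached at 1.0 mM, that is recorded instead of a value.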
`COc1cc(N)c(C(=O)Nc2cccc(C(F)(F)F)c2)cc1OC` yielded an IC50 of 470 µM. Still for that read-out and setting: then `COc1cc2c(cc1OC)C(Nc1ccc(F)c(Cl)c1)=NC(C)(C)N2`, with 90 µM. Still for that read-out and setting: then `COc1cccc(NC(=N)c2cc(OC)c(OC)cc2N)c1`, with 340 µM; and `COc1cc2c(cc1OC)C(Nc1cccc(Cl)c1)=NC(C)(C)N2`, with 200 µM; and `COc1cc(N)c(C(=O)Nc2cccc(Br)c2)cc1OC`, with 340 µM.

`COc1cc(N)c(C(=N)Nc2cccc(Cl)c2)cc1OC` had an IC50 of 460 µM. Same read-out and setting: then `COc1cc(N)c(C(=N)Nc2ccc(F)c(Cl)c2)cc1OC`, with 200 µM; and `COc1cc2c(cc1OC)C(Nc1cccc(Br)c1)=NC(C)(C)N2`, with 130 µM; and `COc1cccc(NC2=NC(C)(C)Nc3cc(OC)c(OC)cc32)c1`, with 320 µM.

`COc1cc(N)c(C(=N)Nc2cccc(Br)c2)cc1OC` gave an IC50 of 300 µM. On the same count and under the same terms, then `COc1cccc(NC(=O)c2cc(OC)c(OC)cc2N)c1`, with 200 µM.

For a further experiment, the system named is A-431. Nature of the experiment: Cytotoxic effect on A431 human epidermoid carcinoma cells (No response to 1 mM). Format: functional, cell-based. Put shortly: as §1
`COc1cc(N)c(C(=O)NC2CCCCC2)cc1OC` returned an IC50 of more than 1000 µM. `COc1cc(N)c(C(=O)Nc2ccccn2)cc1OC` showed a half-inhibitory concentration (IC50) of more than 1000 µM. The same measure, in the same setting: then `COc1cc(N)c(C(=O)Nc2ccc(F)c(Cl)c2)cc1OC`, with more than 1000 µM. On the same count and under the same terms, next, `COc1cc(N)c(C(=O)NC(C)c2ccccc2)cc1OC` (configuration not stated): more than 1000 µM. On the same count and under the same terms, next, `COc1cc(N)c(C(=O)Nc2ccncc2)cc1OC`: more than 1000 µM; `COc1cc(N)c(C(=O)Nc2cccnc2)cc1OC`: more than 1000 µM.

As a reminder, the IC50 is the concentration at which inhibition is half-maximal. A higher IC50 goes with a need for much substance.

Source of the values: ChEMBL document CHEMBL1147571, “Synthesis and biological evaluation of benzamides and benzamidines: structural requirement of a pyrimidine ring for inhibition of EGFR tyrosine kinase” (Bioorg Med Chem Lett, 2004).
